Measured values reported in ChEMBL document CHEMBL1921792, “Synthesis and anticonvulsant activity of trans- and cis-2-(2,6-dimethylphenoxy)-N-(2- or 4-hydroxycyclohexyl)acetamides and their amine analogs” (Bioorg Med Chem, 2011).
The source made the active and inactive calls.

How the values were obtained:
Mus musculus [1] = test: Anticonvulsant activity against subcutaneous pentylenetetrazole-induced seizures in mouse at 100 mg/kg, ip after 4 hrs; assay type: functional, organism-based; parameters: dose 100 mg/kg
How it was run: (§1)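 Phase I screen in mice. Compound given ip as a suspension in 0.5% methylcellulose, read at 30 min and 4 h. Pentylenetetrazole 85 mg/kg in 0.9% NaCl was injected sc into the posterior midline and animals watched ≥30 min. Protection meant no clonic spasm lasting ≥5 s. Groups of 1–8 animals; result is protected/tested.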

Mus musculus [2] = test: Anticonvulsant activity in mouse assessed as protection against maximal electric shock-induced seizures at 100 mg/kg, ip after 4 hrs; assay type: functional, organism-based; parameters: dose 100 mg/kg
How it was run: (§2)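 Phase I maximal electroshock screen in mice. Compound given ip as a suspension in 0.5% methylcellulose at 30, 100 or 300 mg/kg, tested at 30 min and 4 h. Small groups (1–8); result is number protected/number tested.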

Mus musculus [3] = test: Neurotoxicity in mouse assessed as inability to maintain equilibrium on rotarod at 100 mg/kg, ip after 4 hrs by rotarod test; assay type: toxicity, organism-based; parameters: dose 100 mg/kg, route intraperitoneal; details: in vivo
How it was run: (§3)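 Drug given ip to mice as a suspension in 0.5% methylcellulose. At the stated time after dosing, each mouse was placed on a 1 inch knurled rod turning at 6 rpm. Neurotoxicity = inability to stay balanced at least 1 min in each of three trials. Scored as animals toxic/animals tested in small groups.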

Mus musculus [4] = test: Neurotoxicity in mouse assessed as inability to maintain equilibrium on rotarod at 30 mg/kg, ip after 0.5 hrs by rotarod test; assay type: toxicity, organism-based; parameters: dose 30 mg/kg, route intraperitoneal; details: in vivo; how it was run: as §3
Mus musculus [5] = test: Anticonvulsant activity against subcutaneous pentylenetetrazole-induced seizures in mouse at 30 mg/kg, ip after 0.5 hrs; assay type: functional, organism-based; parameters: dose 30 mg/kg; how it was run: as §1
Mus musculus [6] = test: Anticonvulsant activity in mouse assessed as protection against maximal electric shock-induced seizures at 30 mg/kg, ip after 4 hrs; assay type: functional, organism-based; parameters: dose 30 mg/kg; how it was run: as §2
Mus musculus [7] = test: Anticonvulsant activity in mouse assessed as protection against maximal electric shock-induced seizures at 30 mg/kg, ip after 0.5 hrs; assay type: functional, organism-based; parameters: dose 30 mg/kg; how it was run: as §2
Mus musculus [8] = test: Anticonvulsant activity in mouse assessed as protection against maximal electric shock-induced seizures at 100 mg/kg, ip after 0.5 hrs; assay type: functional, organism-based; parameters: dose 100 mg/kg; how it was run: as §2
Mus musculus [9] = test: Anticonvulsant activity against subcutaneous pentylenetetrazole-induced seizures in mouse at 30 mg/kg, ip after 4 hrs; assay type: functional, organism-based; parameters: dose 30 mg/kg; how it was run: as §1
Mus musculus [10] = test: Neurotoxicity in mouse assessed as inability to maintain equilibrium on rotarod at 30 mg/kg, ip after 4 hrs by rotarod test; assay type: toxicity, organism-based; parameters: dose 30 mg/kg, route intraperitoneal; details: in vivo; how it was run: as §3
Mus musculus [11] = test: Neurotoxicity in mouse assessed as inability to maintain equilibrium on rotarod at 300 mg/kg, ip after 0.5 hrs by rotarod test; assay type: toxicity, organism-based; parameters: dose 300 mg/kg, route intraperitoneal; details: in vivo; how it was run: as §3
Mus musculus [12] = test: Anticonvulsant activity against subcutaneous pentylenetetrazole-induced seizures in mouse at 100 mg/kg, ip after 0.5 hrs; assay type: functional, organism-based; parameters: dose 100 mg/kg; how it was run: as §1
Mus musculus [13] = test: Anticonvulsant activity in mouse assessed as protection against maximal electric shock-induced seizures at 130 mg/kg, ip after 0.25 hrs; assay type: functional, organism-based; parameters: dose 130 mg/kg
How it was run: (§4)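 Time-to-peak-effect assay: MES protection read at 0.25–4 h after dosing. Mice ip (60–130 mg/kg), rats po (15 or 30 mg/kg) or ip (30 mg/kg). Groups of 4–8; result is protected/tested.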

Rattus norvegicus [14] = test: Anticonvulsant activity in rat assessed as protection against maximal electric shock-induced seizures at 30 mg/kg, po after 0.25 hrs; assay type: functional, organism-based; parameters: dose 30 mg/kg
How it was run: (§5)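 MES test in rats dosed orally at 30 mg/kg as a suspension in 0.5% methylcellulose, read at 0.25–4 h. Four rats per time point; result is protected/tested.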

Mus musculus [15] = test: Anticonvulsant activity in mouse assessed as protection against maximal electric shock-induced seizures at 300 mg/kg, ip after 4 hrs; assay type: functional, organism-based; parameters: dose 300 mg/kg; how it was run: as §2
Mus musculus [16] = species: Mus musculus; test: Activation of GABA receptor in mouse cortical neurons assessed as potentiation of GABA-induced effect at 100 umol at -70 mV holding potential by whole-cell patch clamp electrophysiological assay relative to control
How it was run: (§6)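 Whole-cell patch clamp on primary cultured murine cortical neurons, borosilicate glass electrodes. Responses to GABA, NMDA or kainate were recorded with the compound present, as % of control stimulation. Compound at 100 µmol, holding potential -70 mV. Significance p < 0.05.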

Rattus norvegicus [17] = test: Anticonvulsant activity in fully kindled rat hippocampus assessed as protection against focal seizures at 100 mg/kg, ip after 15 mins; assay type: functional, organism-based; parameters: dose 100 mg/kg
How it was run: (§7)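 Rat hippocampus kindled with 50 Hz AC, […] for 1 s, every 0.5 h for 6 h, every other day for 10 days (60 cycles), reaching Racine stage 5. Compound 100 mg/kg ip; seizures re-induced at 15–135 min. Racine score below 3 counts as protection.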

Rattus norvegicus [18] = test: Anticonvulsant activity in fully kindled rat hippocampus assessed as protection against focal seizures at 100 mg/kg, ip after 45 mins; assay type: functional, organism-based; parameters: dose 100 mg/kg; how it was run: as §7
Mus musculus [19] = test: Anticonvulsant activity in mouse assessed as protection against maximal electric shock-induced seizures at 90 mg/kg, ip after 0.25 hrs; assay type: functional, organism-based; parameters: dose 90 mg/kg; how it was run: as §4
Mus musculus [20] = test: Anticonvulsant activity against subcutaneous pentylenetetrazole-induced seizures in mouse assessed as increase in tonic threshold at 106 mg/kg, ip by threshold tonic extension test; assay type: functional, organism-based; parameters: dose 106 mg/kg
How it was run: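 Threshold tonic extension test in mice. The compound was given ip, then pentylenetetrazol was infused until the first twitch and the first clonus. PTZ dose was calculated from the infusion speed. Mean of 8 animals ± S.E.M.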

Rattus norvegicus [21] = test: Anticonvulsant activity in rat assessed as protection against maximal electric shock-induced seizures at 30 mg/kg, po after 0.5 hrs; assay type: functional, organism-based; parameters: dose 30 mg/kg; how it was run: as §5
Mus musculus [22] = species: Mus musculus; test: Activation of NMDA receptor in mouse cortical neurons assessed as potentiation of NMDA/glycine-induced effect at 100 umol at -70 mV holding potential by whole-cell patch clamp electrophysiological assay relative to control; how it was run: as §6
N1E-115 [23] = test: Blockade of voltage-gated sodium channel in mouse N1E-115 cells assessed as stimulation at 100 umol at -60 mV holding potential by whole-cell patch clamp electrophysiological assay relative to control; assay type: cell-based
Mus musculus [24] = test: Anticonvulsant activity in mouse assessed as protection against maximal electric shock-induced seizures at 130 mg/kg, ip after 2 hrs; assay type: functional, organism-based; parameters: dose 130 mg/kg; how it was run: as §4
Mus musculus [25] = test: Anticonvulsant activity in mouse assessed as protection against maximal electric shock-induced seizures at 130 mg/kg, ip after 4 hrs; assay type: functional, organism-based; parameters: dose 130 mg/kg; how it was run: as §4
N1E-115 [26] = test: Blockade of voltage-gated sodium channel in mouse N1E-115 cells assessed as stimulation at 100 umol at -90 mV holding potential by whole-cell patch clamp electrophysiological assay relative to control; assay type: cell-based
How it was run: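 Whole-cell patch clamp with borosilicate glass electrodes on single cultured N1E-115 neuroblastoma cells. Compound at 100 µmol, holding potential -90 mV. Voltage-dependent sodium current expressed as % of control stimulation (no compound). Results from 5–8 cells averaged with SEM; significance by Student's t-test.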

Mus musculus [27] = species: Mus musculus; test: Activation of kainate receptor in mouse cortical neurons assessed as potentiation of kainate-induced effect at 100 umol at -70 mV holding potential by whole-cell patch clamp electrophysiological assay relative to control; how it was run: as §6
Mus musculus [28] = test: Anticonvulsant activity in mouse assessed as protection against maximal electric shock-induced seizures at 130 mg/kg, ip after 0.5 hrs; assay type: functional, organism-based; parameters: dose 130 mg/kg; how it was run: as §4
Mus musculus [29] = test: Anticonvulsant activity against subcutaneous pentylenetetrazole-induced seizures in mouse at 300 mg/kg, ip after 0.5 hrs; assay type: functional, organism-based; parameters: dose 300 mg/kg; how it was run: as §1
[30] = Neurotoxicity in po dosed rat assessed as neurological deficit […]; assay type: toxicity, organism-based; details: in vivo
How it was run: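 Rats dosed orally with a suspension in 0.5% methylcellulose. Neurological deficit judged by ataxia and loss of placing response and muscle tone.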

Rattus norvegicus [31] = test: Anticonvulsant activity in po dosed rat assessed as protection against maximal electric shock-induced seizures; assay type: functional
Mus musculus [32] = test: Anticonvulsant activity in ip dosed mouse assessed as protection against maximal electric shock-induced seizures; assay type: functional; details: Mus musculus, ip; read-out: ED50
[33] = Neurotoxicity in ip dosed mouse assessed as inability to maintain equilibrium on rotarod by rotarod test; assay type: toxicity, organism-based; details: in vivo
How it was run: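 Mice dosed ip with a suspension in 0.5% methylcellulose, then placed on a 1 inch knurled plastic rod rotating at 6 rpm. Toxicity = failure to keep equilibrium for at least 1 min in each of three trials.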

Rattus norvegicus [34] = species: Rattus norvegicus; test: Protective index, ratio of TD50 for neurotoxicity in rat to ED50 for inhibition of maximal electroshock-induced seizures in rat; assay type: functional
Mus musculus [35] = species: Mus musculus; test: Protective index, ratio of TD50 for neurotoxicity in mouse to ED50 for inhibition of maximal electroshock-induced seizures in mouse; assay type: functional

In the case of `Cc1cccc(C)c1OCCNC1CCC(O)CC1` (racemic), the Activity (Mus musculus [1]) is reported as “inactive”, the Activity (Mus musculus [2]) is reported as “inactive” and the Activity (Mus musculus [3]) is reported as “Non-toxic”. For the same molecule, the Activity (Mus musculus [4]) was “Non-toxic”, the Activity (Mus musculus [5]) was “inactive” and the Activity (Mus musculus [6]) was “inactive”. The Activity (Mus musculus [7]) was “inactive”, the Activity (Mus musculus [8]) was “Active” and the Activity (Mus musculus [9]) was “inactive”. The Activity (Mus musculus [10]) was “Non-toxic”, the Activity (Mus musculus [11]) was “Toxic” and the Activity (Mus musculus [12]) was “inactive”.
With `Cc1cccc(C)c1OCC(=O)NC1CCCCC1O` (racemic; 1) the Activity (Mus musculus [1]) was “inactive”, the Activity (Mus musculus [2]) was “inactive” and the Activity (Mus musculus [13]) was “Active”. For the same molecule, the Activity (Rattus norvegicus [14]) was “Active”, the Activity (Mus musculus [15]) was “inactive” and the Activity (Mus musculus [16]) was 179%. The Activity (Rattus norvegicus [17]) was “Active”, the Activity (Mus musculus [5]) was “inactive” and the Activity (Mus musculus [6]) was “inactive”. The Activity (Rattus norvegicus [18]) was “Active”, the Activity (Mus musculus [19]) was “Active” and the Activity (Mus musculus [20]) was “Active”. For the same molecule, the Activity (Rattus norvegicus [21]) was “Active”, the Activity (Mus musculus [22]) was 104% and the Activity (Mus musculus [7]) was “inactive”. For the same molecule, the Activity (N1E-115 [23]) was 39%, the Activity (Mus musculus [24]) was “inactive” and the Activity (Mus musculus [9]) was “inactive”. The Activity (Mus musculus [25]) was “inactive”, the Activity (N1E-115 [26]) was 85% and the Activity (Mus musculus [27]) was 98%. For the same molecule, the Activity (Mus musculus [28]) was “Active” and the Activity (Mus musculus [29]) was “Active”.
Work on `O=C1NC(=O)C(c2ccccc2)(c2ccccc2)N1` [PHENYTOIN] yielded a TD50 [30] greater than 500 mg/kg, an ED50 (Rattus norvegicus [31]) of 32.2 mg/kg and an ED50 (Mus musculus [32]) of 6.48 mg/kg. The TD50 [33] was 34.5 mg/kg, the “Ratio TD50/ED50” value (Rattus norvegicus [34]) was greater than 22 and the “Ratio TD50/ED50” value (Mus musculus [35]) was 6.6. The Activity (N1E-115 [26]) was 78%.
